Where a name gives a salt, the structure may show the parent alone.
Key:
Assay type in all cases: cell-based
LN-229 = experiment: Anticancer screening, MTS cell proliferation assay, 72 h; settings: Homo sapiens
Summary of the method: (§1)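 Human solid-tumour lines were grown as monolayers in supplier-recommended media at 37 °C, 5% CO2. LN-229 was seeded at 375 and Capan-1 at 250 cells/well and incubated overnight. Cells were then exposed for 72 h to seven concentrations (100 to 6.4 × 10−3 µM). MTS reagent was added and absorbance read at 490 nm. Two independent experiments were run, each point at least in triplicate.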

Capan-1 = experiment: as above; settings: Homo sapiens
Summary of the method: as §1

Z-138 = experiment: Anticancer screening, MTS cell proliferation assay, 72 h; settings: Homo sapiens
Summary of the method: (§2)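 HL-60, K-562, Z-138 and DND-41 suspension cells were seeded at 2500–6000 cells/well directly into wells already containing test compound at seven concentrations (100 to 6.4 × 10−3 µM). After 72 h, MTS reagent was added and absorbance read at 490 nm. GI50 is the concentration giving 50% growth inhibition. Two independent experiments were run, each point at least in triplicate.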

MCF-7 = experiment: Anticancer screening, MTT assay, 72 h; settings: Homo sapiens, MCF7, 72 h
Summary of the method: (§3)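 Monolayer cultures were kept at 37 °C, 5% CO2 and plated on day 0 at 3 × 10^4 cells/mL (HCT 116, H460) or 5 × 10^4 cells/mL (MCF-7). Test agents were added in ten-fold dilutions (10−8 to 10−4 M) and incubated 72 h. Growth was read by MTT at 570 nm. GI50 is the concentration giving 50% inhibition. Two independent experiments were run, points at least in triplicate.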

DND-41 = experiment: Anticancer screening, MTS cell proliferation assay, 72 h; settings: Homo sapiens
Summary of the method: as §2

K-562 = experiment: as above; settings: Homo sapiens
Summary of the method: as §2

H460 = experiment: Anticancer screening, MTT assay, 72 h; settings: Homo sapiens
Summary of the method: as §3

HL-60 = experiment: Anticancer screening, MTS cell proliferation assay, 72 h; settings: Homo sapiens
Summary of the method: as §2

HCT 116 = experiment: Anticancer screening, MTT assay, 72 h; settings: Homo sapiens
Summary of the method: as §3

Compound | GI50 (LN-229; LN-229, 72 h) [µM] | GI50 (Capan-1; CAPAN-1, 72 h) [µM] | GI50 (Z-138; Z-138, 72 h) [µM] | GI50 (MCF-7) [µM] | GI50 (DND-41; DND41, 72 h) [µM] | GI50 (K-562; K562, 72 h) [µM] | GI50 (H460; NCI-H460, 72 h) [µM] | GI50 (HL-60; HL-60, 72 h) [µM] | GI50 (HCT 116; HCT-116, 72 h) [µM] | GI50 (LN-229; LN-229) [µM] | GI50 (Capan-1; CAPAN-1) [µM] | GI50 (Z-138; Z-138) [µM] | GI50 (DND-41; DND41) [µM] | GI50 (K-562; K562) [µM] | GI50 (H460; NCI-H460) [µM] | GI50 (HL-60; HL-60) [µM] | GI50 (HCT 116; HCT-116) [µM]
COc1cc(NC(C)CCCN)c2ncccc2c1 (stereo not shown) [PQ, primaquine diphosphate, reference compound] | 9.9 ± 0.4 | 9 ± 3.2 | 10.2 ± 0.5 | 7 ± 1.5 | 14 ± 1 | 43.3 ± 0.1 | 17 ± 3 | 7 ± 0.5 | 17 ± 1 |  |  |  |  |  |  |  | 
C=C(CC(=O)OC)C(=O)Nc1ccc(F)cc1 [Compound 2, Methyl 3-[(4-fluorophenyl)carbamoyl]but-3-enoate] | 8 ± 0.6 | 2.8 ± 0.6 | 8.4 ± 0.5 | 2 ± 0.1 | 15.7 | 15.9 ± 1 | 15 ± 1 | 9.3 ± 0.5 | 4 ± 1 |  |  |  |  |  |  |  | 
CN[C@@H]1C[C@H]2O[C@@](C)([C@@H]1OC)n1c3ccccc3c3c4c(c5c6ccccc6n2c5c31)C(=O)NC4 [STS, staurosporine, reference compound] |  |  |  |  |  |  |  |  |  | 0.0634 ± 0.0223 | 0.0323 ± 0.0032 | 0.0261 ± 0.0139 | 0.0161 ± 0.0105 | 0.0337 ± 0.0036 | 0.048 ± 0.0023 | 0.0312 ± 0.0123 | 0.023 ± 0.0114
C=C(CC(=O)OC)C(=O)Nc1cccc(C(F)(F)F)c1 [Compound 3, Methyl 3-{[3-(trifluoromethyl)phenyl]carbamoyl}but-3-enoate] | 4.4 ± 0.1 | 1.9 ± 0.3 | 5.4 ± 0.1 | 2 ± 0.4 | 21.2 ± 4 | 13.9 ± 0.6 | 9 ± 2 | 3.7 ± 0.1 | 3 ± 1 |  |  |  |  |  |  |  | 
C=C(CC(=O)OC)C(=O)Nc1cccnc1 [Compound 6, Methyl 3-[(pyridin-3-yl)carbamoyl]but-3-enoate] | 10.2 ± 1 | 8.9 ± 0.1 | 10.9 | 3 ± 1 | 26.3 ± 6.6 | 49.9 ± 2.2 | 18 ± 1 | 13.1 ± 1 | 12 ± 2 |  |  |  |  |  |  |  | 
CCN(CC)CCCC(C)Nc1ccnc2cc(Cl)ccc12 (stereo not shown) [CQ, chloroquine diphosphate, reference compound] | 22 ± 2.8 | 14.9 ± 1.5 | 13.6 ± 0.6 | 6 ± 1.8 | 53.7 ± 6.9 | 45 ± 0.7 | 13 ± 0.8 | 13 ± 0.2 | 16 ± 3 |  |  |  |  |  |  |  | 
COc1ccc2[nH]c(CCNC(=O)C=C(C)C(=O)NCCc3c[nH]c4ccc(OC)cc34)cc2c1 [Compound 14, N′-[2-(5-methoxy-1H-indol-2-yl)ethyl]-N-[2-(5-methoxy-1H-indol-3-yl)ethyl]-2-methylbut-2-enediamide] |  |  |  | 11 ± 0.3 |  |  | 23 ± 1 |  | 13 ± 0.2 |  |  |  |  |  |  |  | 
CC(=O)O[C@@]12CO[C@@H]1C[C@H](O)[C@@]1(C)C(=O)[C@H](O)C3=C(C)[C@@H](OC(=O)[C@H](O)[C@@H](NC(=O)OC(C)(C)C)c4ccccc4)C[C@@](O)([C@@H](OC(=O)c4ccccc4)[C@H]21)C3(C)C [DTX, docetaxel, reference compound] |  |  |  |  |  |  |  |  |  | 0.0035 ± 0.0012 | 0.0045 ± 0.002 | 0.0014 ± 0.0009 | 0.002 ± 0.0012 | 0.0096 ± 0.0033 | 0.0058 ± 0.0038 | 0.0104 ± 0.0024 | 0.0045 ± 0.0044
C=C(CC(=O)OC)C(=O)NCCc1c[nH]c2ccc(OC)cc12 [Compound 10, Methyl 3-{[2-(5-methoxy-1H-indol-3-yl)ethyl]carbamoyl}but-3-enoate] | 6.5 ± 1.2 | 2.4 ± 0.9 | 2.6 ± 0.3 | 2 ± 1.2 | 18.9 ± 4.2 | 16.5 ± 1 | 11 ± 1 | 4.9 ± 0.8 | 3 ± 1 |  |  |  |  |  |  |  | 
C=C(CC(=O)OC)C(=O)NCc1cccnc1 [Compound 8, Methyl 3-{[(pyridin-3-yl)methyl]carbamoyl}but-3-enoate] | 8.4 ± 0.1 | 9.1 ± 0.7 | 10.2 ± 0.3 | 6 ± 1 | 16.3 ± 0.1 | 53.3 ± 2.7 | 16 ± 2 | 11 ± 0.3 | 3 ± 1 |  |  |  |  |  |  |  | 
CC(=CC(=O)NCCCCNc1cc(C(F)(F)F)nc2c(C(F)(F)F)cccc12)C(=O)NCCCCNc1cc(C(F)(F)F)nc2c(C(F)(F)F)cccc12 [Compound 15, N,N′-bis(4-{[2,8-bis(trifluoromethyl)quinolin-4-yl]amino}butyl)-2-methylbut-2-enediamide] | 2.4 ± 0.8 | 2.3 ± 0.3 | 6.9 ± 1.3 | 0.7 ± 0.2 | 7.9 ± 4.4 | 8.6 ± 0.3 | 3 ± 1 | 2.6 ± 0.2 | 2.4 ± 0.4 |  |  |  |  |  |  |  | 
C=C(CC(=O)OC)C(=O)NCCCCNc1ccnc2cc(Cl)ccc12 [Compound 12, Methyl 3-({4-[(7-chloroquinolin-4-yl)amino]butyl}carbamoyl)but-3-enoate] | 1.1 ± 0.1 | 1.3 ± 0.4 | 1.9 ± 0.1 | 0.8 ± 0.3 | 3.1 ± 0.1 | 8.1 ± 0.4 | 2 ± 0.9 | 1.9 | 2 ± 0.05 |  |  |  |  |  |  |  | 
C=C(CC(=O)OC)C(=O)NCCCCNc1cc(C(F)(F)F)nc2c(C(F)(F)F)cccc12 [Compound 13, Methyl 3-[(4-{[2,8-bis(trifluoromethyl)quinolin-4-yl]amino}butyl)carbamoyl]but-3-enoate] | 10.8 ± 2.5 | 32.2 ± 2.7 | 12.2 ± 0.1 | 1.4 ± 0.1 | 36.7 ± 10 | 46.9 ± 0.7 | 3.5 ± 1.3 | 10.3 ± 1.5 | 2 ± 0.8 |  |  |  |  |  |  |  | 
C=C(CC(=O)OC)C(=O)Nc1ccc(C(F)(F)F)cc1 [Compound 4, Methyl 3-{[4-(trifluoromethyl)phenyl]carbamoyl}but-3-enoate] | 7.7 ± 0.2 | 5.3 ± 0.5 | 8.2 ± 0.4 | 1 ± 0.3 | 16.1 ± 0.4 | 31.3 ± 3 | 11 ± 3 | 8 ± 0.8 | 3 ± 1 |  |  |  |  |  |  |  | 
C=C(CC(=O)OC)C(=O)NCCc1cccnc1 [Compound 9, Methyl 3-{[2-(pyridin-3-yl)ethyl]carbamoyl}but-3-enoate] | 6.2 ± 0.8 | 5.9 ± 0.2 | 5.6 ± 1.6 | 2 ± 1 | 18.5 ± 2.4 | 34.5 ± 8.7 | 15 ± 1 | 9.6 ± 0.6 | 4 ± 1 |  |  |  |  |  |  |  | 
C=C(CC(=O)OC)C(=O)Nc1cncc(F)c1 [Compound 7, Methyl 3-[(5-fluoropyridin-3-yl)carbamoyl]but-3-enoate] | 8.1 ± 0.3 | 6.8 ± 1.7 | 9 ± 0.2 | 3 ± 1.1 | 21 ± 2.2 | 43.4 | 16 ± 2 | 10.6 ± 0.7 | 7 ± 2 |  |  |  |  |  |  |  | 
OC(c1cc(C(F)(F)F)nc2c(C(F)(F)F)cccc12)C1CCCCN1 (stereo not shown) [MQ, mefloquine hydrochloride, reference compound] | 0.1 ± 0.1 | 2 ± 0.1 | 12.6 ± 0.1 | 1.3 ± 0.2 | 3.2 ± 0.2 | 9.4 ± 0.3 | 1.5 ± 0.1 | 5.9 ± 3.2 | 2 ± 0.1 |  |  |  |  |  |  |  | 
C=C(CC(=O)OC)C(=O)Nc1cc(OC)cc2cccnc12 [Compound 5, Methyl 3-[(6-methoxyquinolin-8-yl)carbamoyl]but-3-enoate] | 6.2 ± 0.4 | 6.3 ± 2.3 | 6.1 ± 0.3 | 10 ± 2.5 | 25.5 ± 9.4 | 31 ± 3.9 | 8 ± 2 | 10.1 ± 0.1 | 12 ± 2 |  |  |  |  |  |  |  | 
C=C(CC(=O)OC)C(=O)NCCCC(C)Nc1cc(OC)cc2cccnc12 (stereo not shown) [Compound 11, Methyl 3-({4-[(6-methoxyquinolin-8-yl)amino]pentyl}carbamoyl)but-3-enoate] | 4.3 ± 2.2 | 5.4 ± 3.3 | 11 ± 0.2 | 4 ± 1 | 18.1 ± 1.1 | 28.1 ± 7.1 | 4 ± 0.5 | 11.1 ± 0.6 | 2.5 ± 0.07 |  |  |  |  |  |  |  | 
